Assay [1] deals with HCT-116. Nature of the assay: Antiproliferative activity against human HCT116 cells after 48 hrs by MTT assay. The format is functional, cell-based. Particulars: HCT-116, 48 h. In a few lines: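 HCT116 cells grown in DMEM with 10% FBS at 37 °C under 5% CO2. 10,000 cells per well were seeded and treated 24 h later with a concentration series in DMSO (0.5%). After 48 h more, MTT viability was read. Run in triplicate; IC50 by nonlinear regression.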
Background: Formazan colour is commonly taken as a measure of viable cells.

In assay [2] the test system is HCT-116. Nature of the assay: Synergistic antiproliferative activity against human HCT116 cells assessed as combination index at 1 uM after 48 hrs in presence of 32 uM laxaphycin A by MTT assay. It counts as functional.
In assay [3] the test system is HCT-116. Nature of the assay: Synergistic antiproliferative activity against human HCT116 cells assessed as combination index at 0.32 uM after 48 hrs in presence of 10 uM laxaphycin A by MTT assay. It counts as functional.
Assay [4] concerns HCT-116. The assay is described as follows: Synergistic antiproliferative activity against human HCT116 cells assessed as combination index at 0.1 uM after 48 hrs in presence of 3.2 uM laxaphycin A by MTT assay. It counts as functional.
In assay [5] the test system is HCT-116. Nature of the assay: Synergistic antiproliferative activity against human HCT116 cells assessed as combination index at 0.032 uM after 48 hrs in presence of 1 uM laxaphycin A by MTT assay. It counts as functional.
For assay [6], the system named is HCT-116. The assay is described as follows: Synergistic antiproliferative activity against human HCT116 cells assessed as combination index at 32 uM after 48 hrs in presence of 320 uM laxaphycin A by MTT assay. It counts as functional.
Assay [7] deals with HCT-116. The assay is described as follows: Synergistic antiproliferative activity against human HCT116 cells assessed as combination index at 10 uM after 48 hrs in presence of 100 uM laxaphycin A by MTT assay. It counts as functional.
In assay [8] the test system is HCT-116. Nature of the assay: Synergistic antiproliferative activity against human HCT116 cells assessed as combination index at 3.2 uM after 48 hrs in presence of 32 uM laxaphycin A by MTT assay. The format is functional.
For assay [9], the system named is HCT-116. Nature of the assay: Synergistic antiproliferative activity against human HCT116 cells assessed as combination index at 1 uM after 48 hrs in presence of 10 uM laxaphycin A by MTT assay. It counts as functional.
The subject of assay [10] is HCT-116. Nature of the assay: Synergistic antiproliferative activity against human HCT116 cells assessed as combination index at 0.32 uM after 48 hrs in presence of 3.2 uM laxaphycin A by MTT assay. It counts as functional.
Assay [11] concerns HCT-116. Nature of the assay: Synergistic antiproliferative activity against human HCT116 cells assessed as combination index at 0.1 uM after 48 hrs in presence of 1 uM laxaphycin A by MTT assay. The format is functional.
For assay [12], the system named is HCT-116. Nature of the assay: Synergistic antiproliferative activity against human HCT116 cells assessed as combination index at 10 uM after 48 hrs in presence of 1 uM laxaphycin B4 by MTT assay. The format is functional.
Assay [13] deals with HCT-116. Nature of the assay: Synergistic antiproliferative activity against human HCT116 cells assessed as combination index at 32 uM after 48 hrs in presence of 1 uM laxaphycin B4 by MTT assay. The format is functional.
Assay [14] deals with HCT-116. The assay is described as follows: Synergistic antiproliferative activity against human HCT116 cells assessed as combination index at 10 uM after 48 hrs in presence of 0.32 uM laxaphycin B4 by MTT assay. The format is functional.
Assay [15] has as its system HCT-116. The assay is described as follows: Synergistic antiproliferative activity against human HCT116 cells assessed as combination index at 3.2 uM after 48 hrs in presence of 0.1 uM laxaphycin B4 by MTT assay. The format is functional.
The test system of assay [16] is HCT-116. The assay is described as follows: Synergistic antiproliferative activity against human HCT116 cells assessed as combination index at 1 uM after 48 hrs in presence of 0.032 uM laxaphycin B4 by MTT assay. It counts as functional.
The test system of assay [17] is HCT-116. The assay is described as follows: Synergistic antiproliferative activity against human HCT116 cells assessed as combination index at 320 uM after 48 hrs in presence of 32 uM laxaphycin B4 by MTT assay. The format is functional.
Assay [18] has as its system HCT-116. Nature of the assay: Synergistic antiproliferative activity against human HCT116 cells assessed as combination index at 100 uM after 48 hrs in presence of 10 uM laxaphycin B4 by MTT assay. It counts as functional.
Assay [19] relates to HCT-116. Nature of the assay: Synergistic antiproliferative activity against human HCT116 cells assessed as combination index at 32 uM after 48 hrs in presence of 3.2 uM laxaphycin B4 by MTT assay. It counts as functional.
The test system of assay [20] is HCT-116. The assay is described as follows: Synergistic antiproliferative activity against human HCT116 cells assessed as combination index at 3.2 uM after 48 hrs in presence of 0.32 uM laxaphycin B4 by MTT assay. It counts as functional.
Assay [21] deals with HCT-116. Nature of the assay: Synergistic antiproliferative activity against human HCT116 cells assessed as combination index at 1 uM after 48 hrs in presence of 0.1 uM laxaphycin B4 by MTT assay. The format is functional.

Starred links: 1 amine or outer side, 2 acyl side, 3 side chain; linkers in the order of their positions; H or OH if unused. Non-standard residues stand in square brackets, D forms with d. Residues, ends and D or L forms follow the SMILES beside them. dβ3hAhp = CCCCC[C@H](CC(=O)[*:2])N[*:1]; d(aIle) = CC[C@H](C)[C@@H](N)C(=O)O; Hyp = O=C(O)[C@@H]1C[C@@H](O)CN1; X1 = C/C=C(/N[*:1])C(=O)[*:2]; hSer = N[C@@H](CCO)C(=O)O

The IC50 is the midpoint of a concentration-inhibition curve. Read a low IC50 as greater potency in that assay. In turn, `CCCCCCC[C@@H]1CC(=O)N[C@@H](C(C)C)C(=O)N[C@H]([C@@H](O)C(C)C)C(=O)N[C@@H](CCO)C(=O)N[C@H]([C@@H](O)C(C)C)C(=O)N[C@@H](CCC(N)=O)C(=O)N(C)[C@@H]([C@@H](C)CC)C(=O)N[C@H]([C@@H](O)C(N)=O)C(=O)N[C@@H]([C@@H](C)O)C(=O)N2C[C@H](O)C[C@H]2C(=O)N[C@H](CC(C)C)C(=O)N[C@@H]([C@@H](C)O)C(=O)N1` registered an IC50 in the assay with HCT-116 [1] of 1.7 µM. Also, the CI with HCT-116 [2] was determined as 0.029; in the assay on HCT-116 [3], 0.063; in the assay with HCT-116 [4], 0.121; in the assay with HCT-116 [5], 5.267; with HCT-116 [6] it was 0.0002; in the assay with HCT-116 [7], 0.0001. Further, the CI with HCT-116 [8] is 0.0005; with HCT-116 [9], 0.1157; in the assay on HCT-116 [10], 0.2909; in the assay on HCT-116 [11], 0.2457.
`C/C=C1/NC(=O)[C@H](CCO)NC(=O)C[C@@H](CCCCC)NC(=O)CNC(=O)[C@H](CC(C)C)NC(=O)[C@@H]([C@@H](C)CC)NC(=O)[C@H](C(C)C)NC(=O)[C@@H](CC(C)C)NC(=O)[C@@H](Cc2ccccc2)NC(=O)[C@H](CCO)NC(=O)[C@@H]2C[C@@H](O)CN2C1=O` (cyclo(G[dβ3hAhp][hSer][X1][Hyp][hSer][dF][dL]V[d(aIle)]L)) yielded a half-maximal inhibitory concentration (IC50) in the assay on HCT-116 [1] of 29 µM.
Consider `C/C=C1/NC(=O)[C@H](CCO)NC(=O)C[C@@H](CCCCC)NC(=O)CNC(=O)[C@H](CC(C)C)NC(=O)[C@@H]([C@@H](C)CC)NC(=O)[C@H]([C@@H](C)CC)NC(=O)[C@@H](CC(C)C)NC(=O)[C@@H](Cc2ccccc2)NC(=O)[C@H](CCO)NC(=O)[C@@H]2C[C@@H](O)CN2C1=O` [LAXAPHYCIN A] (cyclo(G[dβ3hAhp][hSer][X1][Hyp][hSer][dF][dL]I[d(aIle)]L)), for which the CI in the assay with HCT-116 [12] was 0.1157; in the assay on HCT-116 [13], 0.029; in the assay on HCT-116 [14], 0.063; with HCT-116 [15] it was 0.121; with HCT-116 [16], 5.267; with HCT-116 [17] it was 0.0002. In addition, the CI in the assay with HCT-116 [18] amounted to 0.0001; with HCT-116 [19], 0.0005; in the assay on HCT-116 [20] it was 0.2909; with HCT-116 [21] it was 0.2457. In the assay with HCT-116 [1], this compound had an IC50 of 23 µM.

These data come from ChEMBL document CHEMBL4219191, “Discovery of new A- and B-type laxaphycins with synergistic anticancer activity” (Bioorg Med Chem, 2018).
